Assays:
[1] = system: selectively-mutated p51 thumb α-helix I variants (Lys275 – Arg286) of HIV-1 RT; assay type: biochemical; details: Supplementary Table S1
Summary of the method: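 Reconstituted p66/p51 RT with p51 thumb mutations (150 - 800 ng), pre-mixed with test compound in DMSO; 18-nt 3′-fluorescein RNA/5′-dabsyl DNA hybrid (250 nM final) added to start. […] Triplicates.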

HIV-1RF isolate = assay: in vitro; assay type: cell-based
[2] = molecular target: HIV-1 RT DNA-dependent DNA polymerase activity (Human immunodeficiency virus type 1 group M subtype B, UniProt P03366); assay: DNA-dependent DNA polymerase assay; assay type: biochemical; details: read-out: inhibition of DNA-dependent DNA polymerase activity

Structure (SMILES)	inhibition at 50 µM [2] [%]	also measured
Cc1sc2nc(-c3ccc(O)c(O)c3)[nH]c(=O)c2c1C [Compound 9]		sensitivity of the entire panel of p51 thumb α-helix I variants [1]: uniformly sensitive
CCCc1c(C)sc2nc(-c3ccc(O)c(O)c3)[nH]c(=O)c12 [Compound 24]		selectivity ratio (HIV-1RF isolate; human, sr, selectivity ratio, i.e., CC50/EC50, CC50/EC50): ~6
CCCCc1c(C)sc2nc(-c3ccc(O)c(O)c3)[nH]c(=O)c12 [Compound 25]	> 60	
O=c1[nH]c(-c2ccc(O)c(O)c2)nc2sc3c(c12)CCCC3 [Compound 28]	> 60	protection from HIV infection (HIV-1RF isolate; HIV-1RF in CEM-SS cells): failed to elicit protection from HIV infection
O=c1[nH]c(-c2ccc(O)c(O)c2)nc2sc3c(c12)CCCCCC3 [Compound 30]	> 60	

— article PMC3880631 (Journal of medicinal chemistry, 2013)
